Results from ChEMBL document CHEMBL1828528, “Acyclic nucleoside thiophosphonates as potent inhibitors of HIV and HBV replication” (Eur J Med Chem, 2011).
Calls of active or inactive are those of the source. No cut-off for these calls is given here.

Assays:
Sindbis virus = test: Antiviral activity against Sindbis virus infected in african green monkey Vero cells assessed as inhibition of virus-induced cytopathic effect up to 200 uM measured on day 3 post infection by microscopic analysis; type: functional, organism-based
Summary of the method: (§1)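 Confluent Vero cell monolayers inoculated with 100 CCID50 of virus. Compound added after 1–2 h adsorption, tested up to 200 μM. Microscopic CPE scoring on day 3 post infection versus untreated controls.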

[1] = Stability of compound in presence of CEM-SS cell extract assessed as compound degradation after 24 hrs by HPLC analysis; type: physicochemical; conditions: human, read-out: Activity
Summary of the method: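 Compound diluted to 0.1 mM final in one of two media and incubated at 37 °C: RPMI-1640 with 10% heat-inactivated FCS, or CEM-SS cell extract (soluble proteins 3 mg/mL in 10 mM Tris-HCl pH 7.4, 140 mM KCl). Aliquots were taken over time, frozen at −80 °C, then run on C18 reverse-phase HPLC with on-line filtration, TEAB/acetonitrile gradient and 260 nm detection. Degradation products were identified by co-injection.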

[2] = Cytotoxicity against human HepAD38 cells; type: cell-based
Influenza A virus = test: Antiviral activity against influenza A virus; type: functional, organism-based
[3] = test system: Mammalian orthoreovirus 1; test: Antiviral activity against Reovirus 1 infected in african green monkey Vero cells assessed as inhibition of virus-induced cytopathic effect up to 200 uM measured on day 3 post infection by microscopic analysis; type: functional, organism-based; summary of the method: as §1
Influenza B virus = test: Antiviral activity against influenza B virus; type: functional, organism-based
[4] = Cytotoxicity against human HEL cells assessed as alteration in cellular morphology by microscopic analysis; type: cell-based
Summary of the method: (§2)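 Uninfected confluent Vero, CrFK, HEL or HeLa cultures incubated with serial compound dilutions (up to 200 μM) for the same period as the antiviral assays. Minimal toxic concentration is the lowest giving microscopically detectable alteration of cell morphology.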

Vero = test: Cytotoxicity against african green monkey Vero cells up to 200 uM; type: cell-based; conditions: chlorocebus sabaeus; summary of the method: as §2
[5] = test system: Human immunodeficiency virus 1; test: Antiviral activity against HIV1 clade C isolate 2914 infected in human H9 cells assessed as inhibition of viral replication; type: functional, organism-based; conditions: Human immunodeficiency virus 1, clade C isolate 2914, H9
Summary of the method: (§3)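 H9 cells infected with HIV-1 clinical isolates of clades A, B, C, D, A/E, F and G, in the presence of graded compound concentrations. EC50 is the concentration reducing viral replication by 50%.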

[6] = test system: Human immunodeficiency virus 1; test: Antiviral activity against HIV1 clade G isolate 3187 infected in human H9 cells assessed as inhibition of viral replication; type: functional, organism-based; conditions: Human immunodeficiency virus 1, clade G isolate 3187, H9; summary of the method: as §3
[7] = test system: Human immunodeficiency virus 1; test: Antiviral activity against 100 TCID50 wild-type Human immunodeficiency virus 1 3B infected in CEM cells assessed as inhibition of syncytia formation after 4 days by microscopic analysis; type: functional, organism-based; conditions: CCRF-CEM, 96 h
Summary of the method: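 Human CEM cells (~3 × 10^5 cells/cm3) infected with 100 CCID50/mL HIV-1 IIIB and seeded into wells holding compound dilutions. After 4 days at 37 °C, giant-cell (syncytium) formation was scored microscopically. EC50 is the concentration inhibiting syncytia formation by 50%.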

[8] = test system: Human immunodeficiency virus 1; test: Antiviral activity against HIV1 clade D isolate 1649 infected in human H9 cells assessed as inhibition of viral replication; type: functional, organism-based; conditions: Human immunodeficiency virus 1, clade D isolate 1649, H9; summary of the method: as §3
[9] = test system: Human immunodeficiency virus 1; test: Antiviral activity against 125 TCID50 wild type HIV1 LAI infected in human H9 cells assessed as reduction in viral replication measured on day 7 post infection by reverse transcriptase activity; type: functional, organism-based; conditions: Human immunodeficiency virus 1, LAI, H9, 168 h
Summary of the method: (§4)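 PHA-P-activated PBMC (1.5 × 10^5; donor cells stimulated 3 days with 1 μg/mL PHA-P plus 5 IU/mL IL-2) or H9 cells (5 × 10^5) in RPMI-1640/10% FCS. Cells pre-treated 30 min with graded compound concentrations, then infected with HIV-1 LAI (100 or 125 TCID50). Supernatant RT activity read on day 7. EC50 from quadratic fit of % inhibition; triplicates, PBMC repeated with a second donor.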

[10] = Cytotoxicity against feline kidney CRFK cells up to 200 uM; type: cell-based, Felis catus; conditions: cat; summary of the method: as §2
[11] = test system: Human immunodeficiency virus 1; test: Antiviral activity against 100 TCID50 wild type HIV1 LAI infected in human PBMC assessed as reduction in viral replication measured on day 7 post infection by reverse transcriptase activity; type: functional, organism-based; conditions: Human immunodeficiency virus 1, LAI, 168 h; summary of the method: as §4
Human alphaherpesvirus 2 = test: Antiviral activity against Herpes simplex virus type 2 G infected in HEL cells assessed as inhibition of virus-induced cytopathic effect; type: functional, organism-based; conditions: Human alphaherpesvirus 2, strain G
Summary of the method: (§5)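 Confluent HEL cell monolayers inoculated with 100 CCID50 of virus. Compounds added after a 1–2 h adsorption period. Virus-induced cytopathic effect scored microscopically at 3 days post infection as % of untreated controls. EC50 derived from graphical plots.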

[12] = Cytotoxicity against […]-activated human H9 cells on day 7 by MTT assay; type: cell-based
Summary of the method: (§6)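 Uninfected PHA-P-activated PBMC and H9 cells exposed to graded compound concentrations. Viability by MTT on day 7. CC50 from quadratic fit of % viability against concentration; triplicates.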

[13] = test system: Human immunodeficiency virus 2; test: Antiviral activity against 100 TCID50 wild-type Human immunodeficiency virus type 2 ROD infected in C8166 cells assessed as inhibition of syncytia formation after 4 days by microscopic analysis; type: functional, organism-based; conditions: Human immunodeficiency virus 2, ISOLATE ROD, C8166, 96 h
[14] = test system: Human immunodeficiency virus 1; test: Antiviral activity against HIV1 clade C isolate 4110 infected in human H9 cells assessed as inhibition of viral replication; type: functional, organism-based; conditions: Human immunodeficiency virus 1, clade C isolate 4110, H9; summary of the method: as §3
[15] = test system: Human immunodeficiency virus 1; test: Antiviral activity against HIV1 clade A isolate 4113 infected in human H9 cells assessed as inhibition of viral replication; type: functional, organism-based; conditions: Human immunodeficiency virus 1, clade A isolate 4113, H9; summary of the method: as §3
[16] = test system: Respiratory syncytial virus; test: Antiviral activity against Respiratory syncytial virus infected in HeLa cells assessed as inhibition of virus-induced cytopathic effect up to 200 uM measured on day 3 post infection by microscopic analysis; type: functional, organism-based
Summary of the method: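 HeLa monolayers at confluency infected with 100 CCID50 of virus. Compound dilutions up to 200 μM added after 1–2 h adsorption. Cytopathic effect recorded microscopically on day 3 relative to untreated controls.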

Hepatitis B virus = test: Antiviral activity against Hepatitis B virus infected in human HepAD38 cells assessed as reduction in viral DNA level after 6 days by real time quantitative PCR analysis; type: functional, organism-based; conditions: HePAD38, 144 h
Summary of the method: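 Tetracycline-regulated HepAD38 cells (5 × 10^5) induced after 2–3 days by PBS wash and feeding with medium lacking tetracycline and G418, with or without compound. Medium changed at day 3. Intracellular HBV DNA quantified by TaqMan Q-PCR at day 6 post induction against a full-genome plasmid standard curve, expressed as % of untreated. Actives retested.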

Human alphaherpesvirus 1 = test: Antiviral activity against Herpes simplex virus type 1 KOS infected in HEL cells assessed as inhibition of virus-induced cytopathic effect; type: functional, organism-based; conditions: Human alphaherpesvirus 1, KOS; summary of the method: as §5
[17] = Cytotoxicity against […]-activated human PBMC on day 7 by MTT assay; type: cell-based; summary of the method: as §6
Vaccinia virus = test: Antiviral activity against Vaccinia virus infected in HEL cells assessed as inhibition of virus-induced cytopathic effect; type: functional, organism-based; conditions: Orthopoxvirus vaccinia; summary of the method: as §5

Nc1ncnc2c1ncn2CCOCP(=O)([O-])[S-].[Na+].[Na+] (stereo not given)
inhibition (Sindbis virus): inactive | metabolised at 24 h [1]: < 1% | CC50 [2]: > 150 µM | Activity (Influenza A virus): inactive | inhibition [3]: inactive | Activity (Influenza B virus): inactive | MCC [4]: > 200 µM | Activity (Vero): Non-toxic | EC50 [5]: 0.49 µM | EC50 [6]: 0.88 µM | EC50 [7]: 16 µM | EC50 [8]: 2.77 µM | EC50 [9]: 1.9 µM | Activity [10]: Non-toxic | EC50 [11]: 14 µM | EC50 (Human alphaherpesvirus 2): 24 µM | CC50 at 7 day [12]: > 30 µM | EC50 [13]: 23 µM | EC50 [14]: 0.45 µM | EC50 [15]: 1.64 µM | inhibition [16]: inactive | EC50 (Hepatitis B virus): 3 µM | EC50 (Human alphaherpesvirus 1): 40 µM | CC50 at 7 day [17]: > 30 µM | EC50 (Vaccinia virus): 84 µM

C[C@H](Cn1cnc2c(N)ncnc21)OCP(=O)([O-])[S-].[Na+].[Na+] (stereo not given in full)
inhibition (Sindbis virus): inactive | metabolised at 24 h [1]: < 1% | CC50 [2]: > 150 µM | Activity (Influenza A virus): inactive | inhibition [3]: inactive | Activity (Influenza B virus): inactive | MCC [4]: > 200 µM | Activity (Vero): Non-toxic | EC50 [5]: 0.38 µM | EC50 [6]: 0.12 µM | EC50 [7]: 14 µM | EC50 [8]: 0.71 µM | EC50 [9]: 0.38 µM | Activity [10]: Non-toxic | EC50 [11]: 4.2 µM | EC50 (Human alphaherpesvirus 2): 48 µM | CC50 at 7 day [12]: > 100 µM | EC50 [13]: 7.9 µM | EC50 [14]: 0.54 µM | EC50 [15]: 4.49 µM | inhibition [16]: inactive | EC50 (Hepatitis B virus): 2.8 µM | EC50 (Human alphaherpesvirus 1): 169 µM | CC50 at 7 day [17]: > 100 µM | EC50 (Vaccinia virus): 80 µM
